tested on: Rattus norvegicus; assay: Antiinflammatory activity against albino rat assessed as inhibition of carrageenan-induced paw edema at 0.28 mmol/kg, po administered 30 mins prior to carrageenan challenge measured after 1 hr relative to control; assay type: functional; details: not given
How it was run: (§1)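 Adult male albino rats (120–140 g), in groups of four, were fasted 24 h with water allowed. Compounds were given orally as a suspension in 0.5% w/v CMC in water, and controls received CMC alone. After 30 min, 0.1 mL of 1% carrageenan in saline was injected subplantar into the right hind paw and saline into the left. Paw thickness was measured by caliper. % inhibition = [(VR−VL)control − (VR−VL)treated]/(VR−VL)control; one-way ANOVA.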

Compound	inhibition in vivo at 280 µmol/kg [%]
CC(=O)c1ccc(NC(=O)c2nc(-c3ccccc3)n(-c3ccc(S(N)(=O)=O)cc3)n2)cc1	53
CC(C)NC(=O)c1nc(-c2ccccc2)n(-c2ccc(S(N)(=O)=O)cc2)n1	21
NNC(=O)c1nc(-c2ccccc2)n(-c2ccc(S(N)(=O)=O)cc2)n1	32
NC(=O)c1nc(-c2ccccc2)n(-c2ccc(S(N)(=O)=O)cc2)n1	43
COc1ccc(NC(=O)c2nc(-c3ccccc3)n(-c3ccc(S(N)(=O)=O)cc3)n2)cc1	53
Cc1ccc(-c2cc(C(F)(F)F)nn2-c2ccc(S(N)(=O)=O)cc2)cc1 [CELECOXIB]	44
NS(=O)(=O)c1ccc(-n2nc(C(=O)NC3CCCCC3)nc2-c2ccccc2)cc1	20

tested on: Rattus norvegicus; assay: Antiinflammatory activity against albino rat assessed as inhibition of carrageenan-induced paw edema at 0.28 mmol/kg, po administered 30 mins prior to carrageenan challenge measured after 2 hrs relative to control; assay type: functional; details: not given; how it was run: as §1

Compound	inhibition in vivo at 280 µmol/kg [%]
CC(=O)c1ccc(NC(=O)c2nc(-c3ccccc3)n(-c3ccc(S(N)(=O)=O)cc3)n2)cc1	68
CC(C)NC(=O)c1nc(-c2ccccc2)n(-c2ccc(S(N)(=O)=O)cc2)n1	43
NNC(=O)c1nc(-c2ccccc2)n(-c2ccc(S(N)(=O)=O)cc2)n1	53
NC(=O)c1nc(-c2ccccc2)n(-c2ccc(S(N)(=O)=O)cc2)n1	48
COc1ccc(NC(=O)c2nc(-c3ccccc3)n(-c3ccc(S(N)(=O)=O)cc3)n2)cc1	57
Cc1ccc(-c2cc(C(F)(F)F)nn2-c2ccc(S(N)(=O)=O)cc2)cc1 [CELECOXIB]	50
NS(=O)(=O)c1ccc(-n2nc(C(=O)NC3CCCCC3)nc2-c2ccccc2)cc1	43

tested on: Rattus norvegicus; assay: Antiinflammatory activity against albino rat assessed as inhibition of carrageenan-induced paw edema at 0.28 mmol/kg, po administered 30 mins prior to carrageenan challenge measured after 3 hrs relative to control; assay type: functional; details: not given; how it was run: as §1

Compound	inhibition in vivo at 280 µmol/kg [%]
CC(=O)c1ccc(NC(=O)c2nc(-c3ccccc3)n(-c3ccc(S(N)(=O)=O)cc3)n2)cc1	73
CC(C)NC(=O)c1nc(-c2ccccc2)n(-c2ccc(S(N)(=O)=O)cc2)n1	55
NNC(=O)c1nc(-c2ccccc2)n(-c2ccc(S(N)(=O)=O)cc2)n1	60
NC(=O)c1nc(-c2ccccc2)n(-c2ccc(S(N)(=O)=O)cc2)n1	52
COc1ccc(NC(=O)c2nc(-c3ccccc3)n(-c3ccc(S(N)(=O)=O)cc3)n2)cc1	78
Cc1ccc(-c2cc(C(F)(F)F)nn2-c2ccc(S(N)(=O)=O)cc2)cc1 [CELECOXIB]	69
NS(=O)(=O)c1ccc(-n2nc(C(=O)NC3CCCCC3)nc2-c2ccccc2)cc1	65

tested on: Rattus norvegicus; assay: Antiinflammatory activity against albino rat assessed as inhibition of carrageenan-induced paw edema at 0.28 mmol/kg, po administered 30 mins prior to carrageenan challenge measured after 4 hrs relative to control; assay type: functional; details: not given; how it was run: as §1

Compound	inhibition in vivo at 280 µmol/kg [%]
CC(=O)c1ccc(NC(=O)c2nc(-c3ccccc3)n(-c3ccc(S(N)(=O)=O)cc3)n2)cc1	64
CC(C)NC(=O)c1nc(-c2ccccc2)n(-c2ccc(S(N)(=O)=O)cc2)n1	44
NNC(=O)c1nc(-c2ccccc2)n(-c2ccc(S(N)(=O)=O)cc2)n1	45
NC(=O)c1nc(-c2ccccc2)n(-c2ccc(S(N)(=O)=O)cc2)n1	49
COc1ccc(NC(=O)c2nc(-c3ccccc3)n(-c3ccc(S(N)(=O)=O)cc3)n2)cc1	73
Cc1ccc(-c2cc(C(F)(F)F)nn2-c2ccc(S(N)(=O)=O)cc2)cc1 [CELECOXIB]	59
NS(=O)(=O)c1ccc(-n2nc(C(=O)NC3CCCCC3)nc2-c2ccccc2)cc1	53

tested on: Rattus norvegicus; assay: Antiinflammatory activity against albino rat assessed as inhibition of carrageenan-induced paw edema at 0.28 mmol/kg, po administered 30 mins prior to carrageenan challenge measured after 5 hrs relative to control; assay type: functional; details: not given; how it was run: as §1

Compound	inhibition in vivo at 280 µmol/kg [%]
CC(=O)c1ccc(NC(=O)c2nc(-c3ccccc3)n(-c3ccc(S(N)(=O)=O)cc3)n2)cc1	42
CC(C)NC(=O)c1nc(-c2ccccc2)n(-c2ccc(S(N)(=O)=O)cc2)n1	43
NNC(=O)c1nc(-c2ccccc2)n(-c2ccc(S(N)(=O)=O)cc2)n1	32
NC(=O)c1nc(-c2ccccc2)n(-c2ccc(S(N)(=O)=O)cc2)n1	42
COc1ccc(NC(=O)c2nc(-c3ccccc3)n(-c3ccc(S(N)(=O)=O)cc3)n2)cc1	55
Cc1ccc(-c2cc(C(F)(F)F)nn2-c2ccc(S(N)(=O)=O)cc2)cc1 [CELECOXIB]	52
NS(=O)(=O)c1ccc(-n2nc(C(=O)NC3CCCCC3)nc2-c2ccccc2)cc1	42

tested on: Rattus norvegicus; assay: Antiinflammatory activity against albino rat assessed as inhibition of carrageenan-induced paw edema at 0.28 mmol/kg, po administered 30 mins prior to carrageenan challenge measured after 3 hrs relative to indomethacin; assay type: functional; set-up: scale not given: the % may be the effect or the level left; details: not given

Compound	Activity [%]
CC(=O)c1ccc(NC(=O)c2nc(-c3ccccc3)n(-c3ccc(S(N)(=O)=O)cc3)n2)cc1	92
CC(C)NC(=O)c1nc(-c2ccccc2)n(-c2ccc(S(N)(=O)=O)cc2)n1	70
NNC(=O)c1nc(-c2ccccc2)n(-c2ccc(S(N)(=O)=O)cc2)n1	76
NC(=O)c1nc(-c2ccccc2)n(-c2ccc(S(N)(=O)=O)cc2)n1	66
COc1ccc(NC(=O)c2nc(-c3ccccc3)n(-c3ccc(S(N)(=O)=O)cc3)n2)cc1	99
NS(=O)(=O)c1ccc(-n2nc(C(=O)NC3CCCCC3)nc2-c2ccccc2)cc1	82

tested on: Rattus norvegicus; assay: Antiinflammatory activity against albino rat assessed as inhibition of carrageenan-induced paw edema at 0.28 mmol/kg, po administered 30 mins prior to carrageenan challenge measured after 3 hrs relative to celecoxib; assay type: functional; set-up: scale not given: the % may be the effect or the level left; details: not given

Compound	Activity [%]
CC(=O)c1ccc(NC(=O)c2nc(-c3ccccc3)n(-c3ccc(S(N)(=O)=O)cc3)n2)cc1	106
CC(C)NC(=O)c1nc(-c2ccccc2)n(-c2ccc(S(N)(=O)=O)cc2)n1	80
NNC(=O)c1nc(-c2ccccc2)n(-c2ccc(S(N)(=O)=O)cc2)n1	87
NC(=O)c1nc(-c2ccccc2)n(-c2ccc(S(N)(=O)=O)cc2)n1	75
COc1ccc(NC(=O)c2nc(-c3ccccc3)n(-c3ccc(S(N)(=O)=O)cc3)n2)cc1	113
Cc1ccc(-c2cc(C(F)(F)F)nn2-c2ccc(S(N)(=O)=O)cc2)cc1 [CELECOXIB]	100
NS(=O)(=O)c1ccc(-n2nc(C(=O)NC3CCCCC3)nc2-c2ccccc2)cc1	94

tested on: Rattus norvegicus; assay: Gastric toxicity in rat assessed as ulcer index at 0.28 mmol/kg, po; assay type: organism-based; details: in vivo

Compound	UI
CC(=O)c1ccc(NC(=O)c2nc(-c3ccccc3)n(-c3ccc(S(N)(=O)=O)cc3)n2)cc1	0.5
CC(C)NC(=O)c1nc(-c2ccccc2)n(-c2ccc(S(N)(=O)=O)cc2)n1	0
NNC(=O)c1nc(-c2ccccc2)n(-c2ccc(S(N)(=O)=O)cc2)n1	3
NC(=O)c1nc(-c2ccccc2)n(-c2ccc(S(N)(=O)=O)cc2)n1	2
COc1ccc(NC(=O)c2nc(-c3ccccc3)n(-c3ccc(S(N)(=O)=O)cc3)n2)cc1	2.3
Cc1ccc(-c2cc(C(F)(F)F)nn2-c2ccc(S(N)(=O)=O)cc2)cc1 [CELECOXIB]	0.5
NS(=O)(=O)c1ccc(-n2nc(C(=O)NC3CCCCC3)nc2-c2ccccc2)cc1	0

target: T1, Prostaglandin G/H synthase 1 (Ovis aries, UniProt P05979); assay: Inhibition of ovine COX1 using ADHP as substrate after 20 mins by fluorescence assay; details: not given
T1 sequence (P05979 whole entry): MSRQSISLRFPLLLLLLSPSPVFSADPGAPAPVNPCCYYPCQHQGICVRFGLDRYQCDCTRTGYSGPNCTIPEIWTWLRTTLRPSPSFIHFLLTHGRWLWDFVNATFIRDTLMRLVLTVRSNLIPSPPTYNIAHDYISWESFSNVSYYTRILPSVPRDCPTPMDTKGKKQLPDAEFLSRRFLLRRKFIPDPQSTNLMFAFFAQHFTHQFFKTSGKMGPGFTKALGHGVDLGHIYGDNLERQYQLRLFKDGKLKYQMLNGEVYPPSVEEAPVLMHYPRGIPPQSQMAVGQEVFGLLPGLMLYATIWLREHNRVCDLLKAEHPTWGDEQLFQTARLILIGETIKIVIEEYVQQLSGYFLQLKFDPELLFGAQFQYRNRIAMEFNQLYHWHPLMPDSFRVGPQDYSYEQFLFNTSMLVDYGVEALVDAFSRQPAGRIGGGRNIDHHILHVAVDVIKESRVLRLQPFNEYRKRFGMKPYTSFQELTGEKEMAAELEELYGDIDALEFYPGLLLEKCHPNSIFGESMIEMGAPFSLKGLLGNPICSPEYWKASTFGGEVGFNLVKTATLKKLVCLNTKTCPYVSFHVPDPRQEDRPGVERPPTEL
How it was run: (§2)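 Ovine COX-1 or human recombinant COX-2 was preincubated 20 min at room temperature with a range of compound concentrations in 100 mM Tris-HCl pH 8.0, heme and ADHP. Arachidonic acid was then added for 2 min at room temperature, and resorufin fluorescence was read. IC50 came from the dose-response curve (triplicate determinations). Selectivity index = COX-1 IC50/COX-2 IC50.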

IC50 [µM]	Compound
> 1000	CC(C)NC(=O)c1nc(-c2ccccc2)n(-c2ccc(S(N)(=O)=O)cc2)n1
> 1000	COc1ccc(NC(=O)c2nc(-c3ccccc3)n(-c3ccc(S(N)(=O)=O)cc3)n2)cc1
> 1000	NS(=O)(=O)c1ccc(-n2nc(C(=O)NC3CCCCC3)nc2-c2ccccc2)cc1

target: T2, Prostaglandin G/H synthase 2 (Homo sapiens, UniProt P35354); assay: Inhibition of human recombinant COX2 using ADHP as substrate after 20 mins by fluorescence assay; details: not given; how it was run: as §2
T2 sequence (P35354 whole entry): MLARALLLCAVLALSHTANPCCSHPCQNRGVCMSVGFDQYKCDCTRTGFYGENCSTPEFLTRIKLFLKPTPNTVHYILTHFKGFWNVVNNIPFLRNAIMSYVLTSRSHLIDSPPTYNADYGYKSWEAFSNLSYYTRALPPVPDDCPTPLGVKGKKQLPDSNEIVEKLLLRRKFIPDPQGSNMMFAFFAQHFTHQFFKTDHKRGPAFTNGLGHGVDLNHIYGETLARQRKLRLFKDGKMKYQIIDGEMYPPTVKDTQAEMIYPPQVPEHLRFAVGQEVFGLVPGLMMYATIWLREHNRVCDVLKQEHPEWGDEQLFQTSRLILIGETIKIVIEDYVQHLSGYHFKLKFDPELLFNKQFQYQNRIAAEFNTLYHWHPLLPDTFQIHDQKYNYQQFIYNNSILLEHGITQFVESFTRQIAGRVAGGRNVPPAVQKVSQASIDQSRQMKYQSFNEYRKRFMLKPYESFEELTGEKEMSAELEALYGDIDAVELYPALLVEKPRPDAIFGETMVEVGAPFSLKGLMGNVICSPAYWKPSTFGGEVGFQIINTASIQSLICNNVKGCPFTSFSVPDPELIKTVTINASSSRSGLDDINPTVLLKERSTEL

IC50 [µM]	Compound
16	CC(C)NC(=O)c1nc(-c2ccccc2)n(-c2ccc(S(N)(=O)=O)cc2)n1
0.89	COc1ccc(NC(=O)c2nc(-c3ccccc3)n(-c3ccc(S(N)(=O)=O)cc3)n2)cc1
0.66	NS(=O)(=O)c1ccc(-n2nc(C(=O)NC3CCCCC3)nc2-c2ccccc2)cc1

tested on: not listed separately; assay: Selectivity index, ratio of IC50 for ovine COX1 to IC50 for human recombinant COX2; details: not given; how it was run: as §2

Ratio IC50	Compound
> 62.5	CC(C)NC(=O)c1nc(-c2ccccc2)n(-c2ccc(S(N)(=O)=O)cc2)n1
> 1120	COc1ccc(NC(=O)c2nc(-c3ccccc3)n(-c3ccc(S(N)(=O)=O)cc3)n2)cc1
> 1520	NS(=O)(=O)c1ccc(-n2nc(C(=O)NC3CCCCC3)nc2-c2ccccc2)cc1
